According to PubChem BioAssay:
Inconclusive results are not listed. The source made the active and inactive calls.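 The calls were made as follows, unless noted: active = cell viability at or below a set limit in both duplicate runs, the limit being the all-compound median minus 4 SD (cut at about 23% in these data, passing the limit was not always enough); inconclusive = no clear call, values can overlap the other calls; inactive = the rest.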

Experiments:
[1] = OD615 S. cerevisiae growth inhibition, permissive medium, pilot counter-assay, permissive growth control for S. cerevisiae lifespan shortening project (AID 705;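 active = growth inhibition above 25% in both replicates, a cutoff set 3 SD above the mean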); conditions: OD615, 24 h, at 10 µM, hits give high values
In short: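 System: Engineered DeaD yeast | Buffer or medium: SC raffinose/galactose permissive medium | Incubation: Cells pre-grown 4 h, then 24 h compound exposure, 30 °C humidified | Measured by: Absorbance (optical density) at 615 nm | Read-out: Reduction in yeast growth (OD615)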

[2] = Restrictive medium S. cerevisiae growth inhibition, OD615, pilot screen of yeast lifespan reduction project, restrictive growth control (AID 706;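 active = growth inhibition above a set limit, 3 SD over mean compound inhibition, in both replicates, cut at about 43% in these data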;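 also: modified DeaD lifespan yeast strain shifted to restrictive glucose medium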); conditions: OD615, 48 h, at 10 µM, hits give high values
In short: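 Material: modified S. cerevisiae; Medium: glucose-based CSMM-D restrictive medium; Compound dosing: one concentration, 10 µM final, 0.25% DMSO; Incubation: 48 h compound exposure at 30 °C; Measured by: OD615.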

[3] = viability gain of MRP-1-high H69AR cells under doxorubicin, pilot screen, MRP-1 activator project, CellTiter-Glo, duplicate (AID 807;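 active = viability increase at or above a cutoff of the median across tested compounds plus 3 SD, cut at about 8.5% in these data, passing the limit was not always enough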;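 also: compound pretreatment 18-22 h then 72 h combined with doxorubicin; 0% = doxorubicin alone and 100% = vehicle without doxorubicin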); conditions: H69AR viability with doxorubicin, CellTiter-Glo luminescence; at 10 µM; hits give high values
[4] = growth suppression of beta-catenin knockout HCT116, pilot screen, human colon tumor cells (AID 823); conditions: CellTiter-Glo, 60 h, at 10 µM, hits give low values;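 also: 0% = wells killed by 20 µM Hyamine and 100% = untreated DMSO cell wells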
[5] = growth suppression of PTEN-deleted HCT116, pilot screen, cell-based, HCT116 clonal line, CellTiter-Glo (AID 824;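 active = viability at or below 27.92% in each of two runs, the all-compound median minus 4 SD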;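 also: 0% = 20 µM Hyamine control and 100% = vehicle cell control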); conditions: 60 h, at 10 µM, hits give low values
[6] = inhibitors of the yeast RAM network, pilot screen, dse1pr::URA3 reporter, 5-FOA selection (AID 869;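 active = inhibition over a set limit, the all-compound mean plus 3 SD, in both replicate runs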;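 also: 0% = DMSO wells with no growth and 100% = 10 µM 1-NA-PP1 with full growth; RAM network block rescues cells from 5-FOA so hits raise OD615 growth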); conditions: S. cerevisiae dse1pr::URA3 5-FOA growth, OD615, 2 d, at 10 µM, hits give high values
[7] = RAM signaling pathway blockade in yeast – S. cerevisiae, Pdr1DBD-CYC8 efflux-inhibited sensitized strain, primary screen (AID 1298;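 active = RAM network inhibition above 8.4% in each of two replicates, 3 SD over the compound average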;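 also: 0% = DMSO untreated cells without growth and 100% = 10 µM 1-NA-PP1 full growth; higher means more yeast growth rescued from 5-FOA killing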); conditions: S. cerevisiae cbk1-as DSE1-URA3 strain, 5-FOA growth OD615, 2 d; at 50 µM; hits give high values

Cc1ccc2c(c1)C1CN(C)CCC1N2C(=O)Cn1nnc(-c2ccccc2F)n1 (centres undefined)
inactive: growth inhibition [1] 6.06% | growth inhibition [2] -9.18% | viability increase [3] -5.58% | viability [4] 85.2% | viability [5] 83.8% | inhibition [6] 0.18% | RAM network inhibition [7] 3.31%

CCOC(=O)c1c(C)n(Cc2ccco2)c2ccc(OC)cc12
inactive: growth inhibition [1] 3.7% | growth inhibition [2] 0.26% | viability increase [3] -4.85% | viability [4] 84.4% | viability [5] 85.8% | inhibition [6] 0.59% | RAM network inhibition [7] 3.6%

CN1CC=C(c2c[nH]c3ccccc23)CC1
inactive: growth inhibition [1] 0.43% | growth inhibition [2] 10.4% | viability increase [3] -3.51% | viability [4] 92% | viability [5] 92.5% | inhibition [6] -0.185% | RAM network inhibition [7] -1.66%

CC(C)NS(=O)(=O)c1ccc(OCC(=O)N2CCN(C)CC2)cc1
inactive: growth inhibition [1] -11.8% | growth inhibition [2] -2.15% | viability increase [3] -0.3% | viability [4] 96.3% | viability [5] 102% | inhibition [6] 1.13% | RAM network inhibition [7] 3.6%

CCOC(=O)C1CCN(/C=C2/C(=O)NC(=O)N(c3ccc(OCC)cc3)C2=O)CC1
inactive: growth inhibition [1] -11.5% | growth inhibition [2] -20.2% | viability increase [3] 1.62% | viability [4] 98% | viability [5] 97.5% | inhibition [6] 1.87% | RAM network inhibition [7] 1.16%

OC12CCCCC1C(c1ccccc1)NCC2 (centres undefined)
inactive: growth inhibition [1] -3.8% | growth inhibition [2] -17.1% | viability increase [3] -2.28% | viability [4] 102% | viability [5] 102% | inhibition [6] 3.24% | RAM network inhibition [7] 3.17%

CCN(c1ccc(C(O)(C(=O)OC)C(F)(F)F)cc1)S(=O)(=O)c1ccccc1 (centres undefined)
inactive: growth inhibition [1] -4.31% | growth inhibition [2] -3.91% | viability increase [3] 0.9% | viability [4] 99.4% | viability [5] 102% | inhibition [6] -0.62% | RAM network inhibition [7] 4.74%

CN(C)C(=O)Oc1ccc(OC(=O)N(C)C)cc1
inactive: growth inhibition [1] 1.07% | growth inhibition [2] -14.3% | viability increase [3] 0.6% | viability [4] 104% | viability [5] 99.5% | inhibition [6] 1.02% | RAM network inhibition [7] -0.32%

CC12CN3CC(C)(CN(C1)C3c1cccnc1)C2=O (centres undefined)
inactive: growth inhibition [1] -9.24% | growth inhibition [2] 7.5% | viability increase [3] -0.3% | viability [4] 103% | viability [5] 100% | inhibition [6] 1.14% | RAM network inhibition [7] 9%

CC12CCC(=O)C=C1CCC1C2CCC2(C)C(O)CCC12 (centres undefined)
inactive: growth inhibition [1] 5.38% | growth inhibition [2] 6.93% | viability increase [3] -3.17% | viability [4] 89.5% | viability [5] 94% | inhibition [6] 0.475% | RAM network inhibition [7] 1.32%

O=C1CC(=O)N(c2ccc(Cl)cc2Cl)C(=O)N1
inactive: growth inhibition [1] -10.7% | growth inhibition [2] 11.2% | viability increase [3] 0.06% | viability [4] 93.2% | viability [5] 91.2% | inhibition [6] 0.19% | RAM network inhibition [7] 1.94%

CC12CN3CC(C)(CN(C1)C3c1ccco1)C2=O (centres undefined)
inactive: growth inhibition [1] -8.88% | growth inhibition [2] -8.04% | viability increase [3] -0.55% | viability [4] 95.6% | viability [5] 99.6% | inhibition [6] 2.1% | RAM network inhibition [7] 2.07%

O/N=C/c1c[nH]c2ccccc12
inactive: growth inhibition [1] 4.87% | growth inhibition [2] 0.865% | viability increase [3] -4.62% | viability [4] 99.9% | viability [5] 94.4% | inhibition [6] 2.54% | RAM network inhibition [7] 3.59%

O=C(O)C1CN2CCC1CC2 (centres undefined)
inactive: growth inhibition [1] -6.59% | growth inhibition [2] 5.84% | viability increase [3] -0.31% | viability [4] 96.2% | viability [5] 93.3% | inhibition [6] 0.99% | RAM network inhibition [7] -0.77%

O=C(O)c1cc2ccccc2oc1=O
inactive: growth inhibition [1] -21.9% | growth inhibition [2] -5.03% | viability increase [3] -0.27% | viability [4] 103% | viability [5] 99.6% | inhibition [6] 1.08% | RAM network inhibition [7] 1.06%

Cc1cccnc1-n1c(-c2ccco2)nc2ccccc2c1=O
inactive: growth inhibition [1] -5.46% | growth inhibition [2] -8.26% | viability increase [3] -0.56% | viability [4] 100% | viability [5] 101% | inhibition [6] 0.59% | RAM network inhibition [7] -0.22%

CCOC(=O)c1c(C)c(P(=S)(N2CCOCC2)N2CCOCC2)n(C)c1C
inactive: growth inhibition [1] -22.4% | growth inhibition [2] -3.18% | viability increase [3] -3.92% | viability [4] 89.1% | viability [5] 87.1% | inhibition [6] 2.06% | RAM network inhibition [7] 2.36%
